Tests used:
Rhizopus arrhizus [1] = experiment: Antifungal activity against Rhizopus oryzae 05-203111 after 48 to 72 hrs; format: functional
Outline: (§1)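 After the broth microdilution MIC read, suspension from every well without visible growth was plated onto Sabouraud dextrose agar and incubated at 35°C, up to 7 days for molds. MFC was taken as the lowest drug concentration with no colonies.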

Aspergillus fumigatus [2] = experiment: Antifungal activity against Aspergillus fumigatus 05-203114 after 48 to 72 hrs; format: functional
Outline: (§2)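 CLSI M38-A2 broth microdilution for molds in RPMI 1640 with L-glutamine and no bicarbonate, buffered with 0.165 M MOPS to pH 7.0. Compounds were dissolved in water and tested at 0.175–87.5 μM final, 35°C, up to 7 days. MIC was read visually as 100% inhibition versus growth control. For MFC, clear wells were plated on SDA and the lowest concentration with no colonies taken. Each isolate was run in duplicate, two independent experiments.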

Exophiala spinifera = experiment: Antifungal activity against Exophiala spinifera 03-200803 after 24 to 72 hrs by broth microdilution method; format: functional
Outline: (§3)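 Mold isolates subcultured on potato dextrose agar, then tested by CLSI M38-A2 broth microdilution in RPMI 1640 (L-glutamine, no bicarbonate) buffered to pH 7.0 with 0.165 M MOPS. Compounds were dissolved in water and tested at a final 0.175–87.5 μM. Plates were incubated at 35°C. MIC was read visually as the lowest concentration giving 100% inhibition versus the growth control. Each isolate was run in duplicate in two independent experiments.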

Fusarium solani = experiment: Antifungal activity against Fusarium solani 04-203102 after 24 to 72 hrs by broth microdilution method; format: functional; outline: as §3
[3] = Antifungal activity against Paecilomyces lilacinus 05-200601 after 24 to 72 hrs by broth microdilution method; format: functional; details: Purpureocillium lilacinum; outline: as §3
Rhizopus arrhizus [4] = experiment: Antifungal activity against Rhizopus oryzae 05-203111 after 24 to 72 hrs by broth microdilution method; format: functional; outline: as §3
Pichia kudriavzevii [5] = experiment: Antifungal activity against Candida krusei 04-202328 after 48 to 72 hrs; format: functional
Outline: (§4)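 CLSI M27-A3 broth microdilution for yeasts in RPMI 1640 with L-glutamine and no bicarbonate, buffered with 0.165 M MOPS to pH 7.0. Compounds were dissolved in water and tested at 0.175–87.5 μM final, 35°C. MIC was read visually at 24–72 h as 100% inhibition versus growth control. For MFC, 30 μl from clear wells went onto SDA at 35°C for 48–72 h, reading the lowest concentration without colonies. Duplicates, two independent runs.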

Candida parapsilosis [6] = experiment: Antifungal activity against Candida parapsilosis ATCC 22019 after 48 to 72 hrs; format: functional; details: Lodderomyces parapsilosis
Outline: (§5)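 MFC: after the MIC read, 30-μl aliquots from each well without visible growth were plated onto Sabouraud dextrose agar and incubated at 35°C. Reading was at 48–72 h for yeasts and up to 7 days for molds. MFC was the lowest concentration with no colonies.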

Candida parapsilosis [7] = experiment: Antifungal activity against Candida parapsilosis 04-202398 after 48 to 72 hrs; format: functional; details: Lodderomyces parapsilosis; outline: as §4
Aspergillus fumigatus [8] = experiment: Antifungal activity against Aspergillus fumigatus 05-203114 after 24 to 72 hrs by broth microdilution method; format: functional
Outline: (§6)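 Broth microdilution MIC per CLSI M27-A3 (yeasts) or M38-A2 (molds). RPMI 1640 with L-glutamine, without bicarbonate, buffered to pH 7.0 with 0.165 M MOPS. Final test range for the compounds was 0.175–87.5 μM. Incubation at 35°C with visual reading at 24–72 h. MIC was the lowest concentration giving 100% inhibition versus the growth control (azoles 50% or 100%, by organism). Each isolate was run in duplicate in two independent experiments.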

Aspergillus flavus [9] = experiment: Antifungal activity against Aspergillus flavus ATCC 204304 after 24 to 72 hrs by broth microdilution method; format: functional; outline: as §6
Aspergillus flavus [10] = experiment: Antifungal activity against Aspergillus flavus 05-203758 after 24 to 72 hrs by broth microdilution method; format: functional; outline: as §6
Aspergillus terreus [11] = experiment: Antifungal activity against Aspergillus terreus 05-202844 after 24 to 72 hrs by broth microdilution method; format: functional; outline: as §6
Lomentospora prolificans [12] = experiment: Antifungal activity against Scedosporium prolificans 05-203060 after 24 to 72 hrs by broth microdilution method; format: functional; outline: as §3
Scedosporium apiospermum [13] = experiment: Antifungal activity against Scedosporium apiospermum 05-203100 after 24 to 72 hrs by broth microdilution method; format: functional; outline: as §3
[14] = tested on: Cunninghamella bertholletiae; experiment: Antifungal activity against Cunninghamella bertholletiae 99-12187 after 24 to 72 hrs by broth microdilution method; format: functional; outline: as §6
Lichtheimia corymbifera [15] = experiment: Antifungal activity against Absidia corymbifera 04-200170 after 24 to 72 hrs by broth microdilution method; format: functional; outline: as §6
Aspergillus fumigatus [16] = experiment: Antifungal activity against Aspergillus fumigatus ATCC 204305 after 24 to 72 hrs by broth microdilution method; format: functional; outline: as §6
[17] = tested on: Cryptococcus gattii species complex; experiment: Antifungal activity against Cryptococcus gattii 05-200122 after 24 to 72 hrs by broth microdilution method; format: functional, Cryptococcus bacillisporus; outline: as §6
Cryptococcus neoformans [18] = experiment: Antifungal activity against Cryptococcus neoformans 05-202523 after 24 to 72 hrs by broth microdilution method; format: functional; outline: as §6
Cryptococcus neoformans [19] = experiment: Antifungal activity against Cryptococcus neoformans ATCC 90112 after 24 to 72 hrs by broth microdilution method; format: functional; outline: as §6
Candida tropicalis = experiment: Antifungal activity against Candida tropicalis 04-202361 after 24 to 72 hrs by broth microdilution method; format: functional; outline: as §6
Nakaseomyces glabratus [20] = experiment: Antifungal activity against Candida glabrata 04-202345 after 24 to 72 hrs by broth microdilution method; format: functional; outline: as §6
Candida parapsilosis [21] = experiment: Antifungal activity against Candida parapsilosis 04-202398 after 24 to 72 hrs by broth microdilution method; format: functional; details: Lodderomyces parapsilosis; outline: as §6
Pichia kudriavzevii [22] = experiment: Antifungal activity against Candida krusei 04-202328 after 24 to 72 hrs by broth microdilution method; format: functional; outline: as §6
Candida parapsilosis [23] = experiment: Antifungal activity against Candida parapsilosis ATCC 22019 after 24 to 72 hrs by broth microdilution method; format: functional; details: Lodderomyces parapsilosis; outline: as §6
Pichia kudriavzevii [24] = experiment: Antifungal activity against Candida krusei ATCC 6258 after 24 to 72 hrs by broth microdilution method; format: functional; outline: as §6
Candida albicans [25] = experiment: Antifungal activity against Candida albicans ATCC 10231 after 24 to 72 hrs by broth microdilution method; format: functional; outline: as §6
Candida albicans [26] = experiment: Antifungal activity against Candida albicans ATCC 90028 after 24 to 72 hrs by broth microdilution method; format: functional; outline: as §6
[27] = Antifungal activity against Exophiala jeanselmei 03-200268 after 24 to 72 hrs by broth microdilution method; format: functional; outline: as §6
[28] = Antifungal activity against Exophiala jeanselmei 03-200268 after 48 to 72 hrs; format: functional; outline: as §2
[29] = Antifungal activity against Paecilomyces lilacinus 05-200601 after 48 to 72 hrs; format: functional; details: Purpureocillium lilacinum; outline: as §2
Aspergillus fumigatus [30] = experiment: Antifungal activity against Aspergillus fumigatus ATCC 204305 after 48 to 72 hrs; format: functional; outline: as §2
Aspergillus flavus [31] = experiment: Antifungal activity against Aspergillus flavus ATCC 204304 after 48 to 72 hrs; format: functional; outline: as §5
Aspergillus flavus [32] = experiment: Antifungal activity against Aspergillus flavus 05-203758 after 48 to 72 hrs; format: functional; outline: as §2
Aspergillus terreus [33] = experiment: Antifungal activity against Aspergillus terreus 05-202844 after 48 to 72 hrs; format: functional; outline: as §5
Lomentospora prolificans [34] = experiment: Antifungal activity against Scedosporium prolificans 05-203060 after 48 to 72 hrs; format: functional; outline: as §2
Pichia kudriavzevii [35] = experiment: Antifungal activity against Candida krusei […] after 48 to 72 hrs; format: functional; outline: as §5
Pichia kudriavzevii [36] = experiment: Antifungal activity against Candida krusei ATCC 9258 after 24 to 72 hrs by broth microdilution method; format: functional; outline: as §6
Lichtheimia corymbifera [37] = experiment: Antifungal activity against Absidia corymbifera 04-200170 after 48 to 72 hrs; format: functional; outline: as §2
Cryptococcus neoformans [38] = experiment: Antifungal activity against Cryptococcus neoformans 05-202523 after 48 to 72 hrs; format: functional; outline: as §5
Scedosporium apiospermum [39] = experiment: Antifungal activity against Scedosporium apiospermum 05-203100 after 48 to 72 hrs; format: functional; details: in the assay text read “for up to 7 days” for “after 48 to 72 hrs”; outline: as §1
Nakaseomyces glabratus [40] = experiment: Antifungal activity against Candida glabrata 04-202345 after 48 to 72 hrs; format: functional; outline: as §5

SMILES | MIC (Exophiala spinifera) | MIC (Fusarium solani) | MIC [3] | MIC (Rhizopus arrhizus [4]) | MIC (Aspergillus fumigatus [8]) | MIC (Aspergillus flavus [9]) | MIC (Aspergillus flavus [10]) | MIC (Aspergillus terreus [11]) | MIC (Lomentospora prolificans [12]) | MIC (Scedosporium apiospermum [13]) | MIC [14] | MIC (Lichtheimia corymbifera [15]) | MIC (Aspergillus fumigatus [16]) | MIC [17] | MIC (Cryptococcus neoformans [18]) | MIC (Cryptococcus neoformans [19]) | MIC (Candida tropicalis) | MIC (Nakaseomyces glabratus [20]) | MIC (Candida parapsilosis [21]) | MIC (Pichia kudriavzevii [22]) | also measured
[Cl-].[Cl-].c1ccc(CCCc2cc[n+](CCCCCCCCCCCC[n+]3ccc(CCCc4ccccc4)cc3)cc2)cc1 | 1.74 µg/mL | 27.9 µg/mL | > 55.8 µg/mL | 0.87 µg/mL | 13.9 µg/mL | 55.8 µg/mL | > 55.8 µg/mL | 1.74 µg/mL | > 55.8 µg/mL | > 55.8 µg/mL | 27.9 µg/mL | > 55.8 µg/mL | 27.9 µg/mL | 1.74 µg/mL | 27.9 µg/mL | 1.74 µg/mL | 0.87 µg/mL | 0.87 µg/mL | 55.8 µg/mL | 13.9 µg/mL | MFC (Rhizopus arrhizus [1]): 1.74 µg/mL; MFC (Aspergillus fumigatus [2]): 55.8 µg/mL; MFC (Pichia kudriavzevii [5]): 27.9 µg/mL; MFC (Candida parapsilosis [6]): 1.74 µg/mL; MFC (Candida parapsilosis [7]): > 55.8 µg/mL; MIC (Candida parapsilosis [23]): 0.87 µg/mL; MIC (Pichia kudriavzevii [24]): 13.9 µg/mL; MIC (Candida albicans [25]): 1.74 µg/mL; MIC (Candida albicans [26]): 1.74 µg/mL; MIC [27]: 1.74 µg/mL
CCCCCc1cc[n+](CCCCCCCCCCCC[n+]2ccc(CCCCC)c(CCCCC)c2)cc1CCCCC.[Cl-].[Cl-] | 1.86 µg/mL | 14.9 µg/mL | 14.9 µg/mL | 1.86 µg/mL | 7.5 µg/mL | 7.5 µg/mL | 14.9 µg/mL | 0.93 µg/mL | 1.86 µg/mL | 3.7 µg/mL | 7.5 µg/mL | 14.9 µg/mL | 7.5 µg/mL | 1.86 µg/mL | 7.5 µg/mL | 1.86 µg/mL | 1.86 µg/mL | 0.93 µg/mL | 7.5 µg/mL | 1.86 µg/mL | MFC [28]: 3.7 µg/mL; MFC [29]: 29.8 µg/mL; MFC (Aspergillus fumigatus [30]): 14.9 µg/mL; MFC (Aspergillus fumigatus [2]): 14.9 µg/mL; MFC (Aspergillus flavus [31]): 14.9 µg/mL; MFC (Aspergillus flavus [32]): 29.8 µg/mL; MFC (Aspergillus terreus [33]): 1.86 µg/mL; MFC (Lomentospora prolificans [34]): 3.7 µg/mL; MFC (Pichia kudriavzevii [35]): 3.7 µg/mL; MFC (Candida parapsilosis [7]): 14.9 µg/mL; MIC (Pichia kudriavzevii [36]): 1.86 µg/mL; MIC (Candida parapsilosis [23]): 1.86 µg/mL; MIC (Pichia kudriavzevii [24]): 1.86 µg/mL; MIC (Candida albicans [25]): 1.86 µg/mL; MIC (Candida albicans [26]): 1.86 µg/mL; MFC (Lichtheimia corymbifera [37]): 27.8 µg/mL; MIC [27]: 1.86 µg/mL
CC(C)(C)CCc1cc[n+](CCCCCCCCCCCC[n+]2ccc(CCC(C)(C)C)cc2)cc1.[Cl-].[Cl-] | 0.79 µg/mL | > 50.7 µg/mL | > 50.7 µg/mL | 6.3 µg/mL | > 50.7 µg/mL | > 50.7 µg/mL | > 50.7 µg/mL | 50.7 µg/mL | 1.58 µg/mL | 6.3 µg/mL | > 50.7 µg/mL | > 50.7 µg/mL | > 50.7 µg/mL | 1.58 µg/mL | 25.3 µg/mL | 1.58 µg/mL | 1.58 µg/mL | 0.79 µg/mL | 50.7 µg/mL | 25.3 µg/mL | MFC [28]: 3.2 µg/mL; MFC (Rhizopus arrhizus [1]): 25.3 µg/mL; MFC (Cryptococcus neoformans [38]): 50.7 µg/mL; MFC (Lomentospora prolificans [34]): 12.7 µg/mL; MFC (Scedosporium apiospermum [39]): 12.7 µg/mL; MFC (Candida parapsilosis [6]): 3.2 µg/mL; MIC (Candida parapsilosis [23]): 1.58 µg/mL; MIC (Pichia kudriavzevii [24]): 25.3 µg/mL; MIC (Candida albicans [25]): 3.2 µg/mL; MIC (Candida albicans [26]): 3.2 µg/mL; MFC (Nakaseomyces glabratus [40]): 1.58 µg/mL; MIC [27]: 1.58 µg/mL
